Among the data in ChEMBL document CHEMBL4513216, “Probing the Open Global Health Chemical Diversity Library for Multistage-Active Starting Points for Next-Generation Antimalarials” (ACS Infect Dis, 2020) are cytotoxicity values, retold here.

A short description of the series: Toxicity liver stage against HepG2, at 10uM. It is filed as cell-based. On the set-up: test concentration 10 uM, cell line HepG2-A16-CD81EGFP. As to conditions: human, HepG2-A16-CD81EGFP cells; read-out: INHIBITION
In short, it runs like this: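 Uninfected HepG2-A16-CD81EGFP cells, 3 × 10^3 per well, 1536-well, plated on prespotted compound at 10 μM final, parasite-free screening media added to match infected plates; puromycin 10 μM positive, DMSO 0.5% negative; run in parallel with 48 h PbLuc assay at 37 °C, 5% CO2; viability by CellTiter-Glo luminescence, normalized to controls.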
Turning to `O=C(NC1CCCC1)O[C@H]1COCCN(c2nc3ccccc3o2)C1`, the cytotoxicity at 10 µM is -3.51%. Next, `FC(F)(F)c1ccc2[nH]c([C@H]3CCNC3)nc2c1`: 2.91%; `COc1ccc2cnn(CC(=O)NC3CCCCC3)c(=O)c2c1OC`: -2.49%; `CSCCC(C)(O)CNS(=O)(=O)Cc1ccc(F)cc1` (stereo unspecified): -5.95%. The same measure for `Cc1noc(C)c1S(=O)(=O)N1CCC(Oc2cnccn2)CC1`: 4.95%.

Take `O=S(=O)(NCCNc1ccc(-n2cccc2)nn1)c1ccccc1`: the cytotoxicity at 10 µM was -0.426%. `O=S(=O)(Cc1ccccc1)NCCNc1ccc(-n2cccc2)nn1`: the cytotoxicity at 10 µM was 10.8%. Next, `CSc1ccc(C(O)CNS(=O)(=O)C2CC2)cc1` (stereo unspecified): -0.608%; `Cc1sc(CN)nc1-c1ccc(Cl)cc1Cl`: -1.14%. Take `Cc1ccc(-c2[nH][nH]c(=O)c2CCN)cc1`: the cytotoxicity at 10 µM is 6.03%. Next, `COc1ccc(NC(=O)Cn2cc(-c3ccccc3)ncc2=O)cn1`: -4.73%; `Cc1cnc(N2C(=O)CSC2c2ccc(F)cc2)s1` (stereo unspecified): -2.92%; `Nc1nnc(C2CC(=O)N(c3ccccc3)C2)s1` (stereo unspecified): 4.23%.

Consider `NC(=O)c1c(-c2ccc(Cl)cc2Cl)csc1NC(=O)CCC(=O)O`, for which the cytotoxicity at 10 µM was 8.32%. Next, `CC(C)C(=O)Nc1cc(C(=O)NC2CC(C)(C)NC(C)(C)C2)nn1C`: -7.04%; `CNc1[nH]nc(N)c1C(=O)Nc1ccc(OC)cc1`: 14.8%; `Cc1ccc(C2CN(C(=O)c3ccn(C)c(=O)c3)CCO2)nc1` (stereo unspecified): -17%. The same measure for `O=C(c1cccnc1)N1CCCC(c2ncncc2-c2ccncc2)C1` (stereo unspecified): -23.4%. The same measure for `Cc1ccc(CC(=O)N2CCCC(c3n[nH]c4nccnc34)C2)cc1` (stereo unspecified): -22.2%.

Consider `Cc1ccc(S(=O)(=O)N2C[C@@H]3C[C@@H](NC(=O)C(C)(C)C)[C@@H]3C2)cc1`, for which the cytotoxicity at 10 µM was -3.81%.

In the case of `CC(C)C(C(=O)O)c1cccc(Cl)c1` (stereo unspecified), the cytotoxicity at 10 µM is -12.8%. On to `CNS(=O)(=O)c1cc(C(=O)N2CCCCCC2CC(C)C)co1` (stereo unspecified), for which the cytotoxicity at 10 µM was found to be 11.2%. The same measure for `CN(Cc1ccc(F)cc1)Cc1cc2c(cc1Br)OCCO2`: -138%; for `Cc1ccc(F)c(S(=O)(=O)NCCc2nnc[nH]2)c1`: 3.16%. The same measure for `COc1ccc(C2CCCN2C(=O)c2ccc(=O)n(C)c2)cc1OC` (stereo unspecified): 11.3%; for `Cc1cnc(CN2CCCC(c3nc4ccccc4n3C(C)C)C2)o1` (stereo unspecified): -8.14%; for `CCn1c(CNC(=O)Nc2nc(C)c(C)o2)nc2ccccc21`: -5.3%.

Regarding `CNS(=O)(=O)c1ccc(CNC(=O)N(C)C(C)COC)cc1` (stereo unspecified), the cytotoxicity at 10 µM is -5.12%. With `CN(CC(=O)N(C)C1CCCCC1)Cc1nc2ccccc2c(=O)[nH]1`, the cytotoxicity at 10 µM is 2.26%. The same measure for `CC(C)C(=O)N1CC[C@H]2N(C)CC[C@@]2(C(=O)Nc2ccccc2)CC1`: -107%; for `CCN1CCO[C@@H]2CN(C(=O)NCc3ccccc3)CC[C@@H]2C1`: -117%; for `CN1C(=O)CC(c2ccccc2)C12CCN(c1ncc(F)cn1)CC2` (stereo unspecified): -108%. The same measure for `COCC(=O)NCc1cc(=O)n2c(n1)CN(Cc1nccs1)CCC2`: -107%; for `COCCc1noc(CN2CC(Cc3ccccc3)CC2=O)n1` (stereo unspecified): -7.11%. The same measure for `NC(=O)c1noc(Cn2ncc3ccccc3c2=O)n1`: -1.26%; for `O=C(NCCc1csc(-c2cccnc2)n1)c1cnn2c1CCCC2`: 3.41%; for `Cc1cc(F)ccc1OC1(C(=O)O)CCN(Cc2nccn2C)CC1`: 0.334%. As to `CCCOCCN1CCc2[nH]c(-c3ccccc3)nc2C1`, the cytotoxicity at 10 µM is -124%. Next, `CSc1ncc(C(=O)N2CCN(c3ccccc3C)CC2C)cn1` (stereo unspecified): 0.642%. Next, `Cc1noc(C)c1CC(=O)N1CCCC(Cn2ccnc2C)C1` (stereo unspecified): -3.6%. On to `Cc1cc(N2CCC3(CCCN(C4CCOCC4)C3=O)C2)ccn1` (stereo unspecified), for which the cytotoxicity at 10 µM is -134%. Consider `Cc1cc(CN(C)C2CCN(c3cccc(-c4cscn4)c3)CC2)on1`, for which the cytotoxicity at 10 µM was -0.371%. The same measure for `Cc1nnsc1C(=O)NCc1cccnc1N(C)Cc1ccccc1`: -6.91%; for `CS(=O)(=O)N1CCOC(CNC(=O)c2cccc(C#N)c2)C1` (stereo unspecified): -5.69%. Next, `Cc1ccc(C(=O)N2CC(C)(C)[C@@](C)(O)C2)cc1N1CCNC1=O`: -2.76%. The same measure for `CCOc1ccnc(N[C@@H](Cc2ccccc2)C(N)=O)n1`: 10.7%; for `Cc1cccc(C)c1-c1cc(NCCO)nc2[nH]ccc12`: 52.4%; for `CCn1c(CC2CCNCC2)nn(Cc2ccc(C(=O)NC)o2)c1=O`: 9.17%. As to `CCc1c(C)nc(C)nc1N1C[C@@H](CN(C)C)[C@@H](CO)C1`, the cytotoxicity at 10 µM is -0.247%.

As to `CCN1CC(C(=O)NCCn2cccc2)CCC1=O` (stereo unspecified), the cytotoxicity at 10 µM was -1.64%. As to `O=C1CN(Cc2ccc(-c3ccccc3C(=O)O)cc2)CCN1`, the cytotoxicity at 10 µM was -1.88%.

As for `CCOc1cccc(CNC(=O)N2CCC(Cc3cnn(C)c3)C2)c1` (stereo unspecified), the cytotoxicity at 10 µM was -3.16%. Next, `Cc1ccccc1C1(C(=O)NCCN2CCCC2)CCOCC1`: -7.54%. `O=C(Cc1ccccc1Cl)N1CCCC(n2cncn2)C1` (stereo unspecified): the cytotoxicity at 10 µM is -11.1%.

Take `CCn1cc(CN2CCCN(C(=O)Cc3cccs3)CC2)cn1`: the cytotoxicity at 10 µM was -2.76%. Next, `CS(=O)(=O)c1ccc(C(O)CN2CCC(c3ccn[nH]3)CC2)cc1` (stereo unspecified): -12.1%. The same measure for `Cc1cc(C)n(CC2CCCN2C(=O)c2cc[nH]n2)n1` (stereo unspecified): -3.8%; for `COc1ncccc1NC(=O)NCC(O)c1ccc(F)cc1F` (stereo unspecified): 30.9%. The same measure for `O=C(CCOCc1ccccc1)N1CCCC1c1noc(C2CC2)n1` (stereo unspecified): -4.74%; for `CCc1nccn1C1CCCN(C(=O)c2cnn(C)c2C2CC2)C1` (stereo unspecified): -12.8%; for `COc1ccc(-n2ccc(C(=O)NCCN3CCCCC3C)n2)cc1` (stereo unspecified): -8.43%.

With `COc1ccc(C(C)N(C)Cc2c(C3CC3)[nH]c3ncccc23)cc1` (stereo unspecified), the cytotoxicity at 10 µM is -2.45%.

As for `Cc1occc1C(=O)N1Cc2nccn2CC(CN(C)C)C1` (stereo unspecified), the cytotoxicity at 10 µM was -97.7%.

Regarding `CCN1C[C@H]2C3(CCN(S(C)(=O)=O)CC3)CC[C@@]2(C(=O)N(C)C)C1`, the cytotoxicity at 10 µM was -107%. The same measure for `O=C(O)CN1CCCC2(CCN2Cc2cccc(F)c2)C1` (stereo unspecified): -108%; for `O=C(c1ccccc1F)N1CCC2(CC1)CC(N1CCCC1)CO2` (stereo unspecified): -120%; for `CNC(=O)CC1CC2(CCN(CC3CC3)CC2)Oc2ccccc21` (stereo unspecified): -0.0368%. As to `c1cncc(CN2CC[C@H]3O[C@@H](COCC4CC4)CC[C@H]32)c1`, the cytotoxicity at 10 µM stood at 2.19%. Next, `CC(C)c1nc(C(=O)N2C[C@@H]3CC[C@H]2CN(C2CCOCC2)C3)cs1`: 5.31%; `O=C(Nc1ccccc1)N1C2CCC(O)(CC2)C1CO` (stereo unspecified): -5.2%. Next, `Cc1noc(C)c1CN1C(=O)[C@@H]2CC[C@H]1CN(C(=O)c1cscn1)C2`: -10.6%.
